In the library only some 1.8% were active in any assay of this set; here they are far more common.
Gli-Sufu antag – Gli-Sufu pathway antagonists, primary screen, luciferase luminescence, Sufu-KO-LIGHT cells, uHTS; 0.74% of 340,000 active; inhibition, % at 5 µM; AID 588413, 2011; Sufu-KO-LIGHT fibroblasts, Gli luciferase reporter luminescence;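 active = inhibition above about 55%, limit read from the data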
H9c2 TAG inh – inhibitors of triacylglycerol accumulation, primary screen, cell-based, uHTS, fluorescence, H9c2; AID 651582, 2012; H9c2 cells, Nile Red lipid (TAG) fluorescence; cells loaded with 200 µM oleic acid; 0.66% of 230,000 active; inhibition, % at 12.5 µM;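 active = pattern-corrected inhibition of lipid staining of at least 50% with the nuclear-stain viability signal not falling by more than 50%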
Jurkat NFkB inh – inhibitors of induced NF-kB luciferase reporter, primary screen, TCR NF-kB activation inhibitor project, cell-based, luminescence, uHTS | Jurkat, PMA/ionomycin-induced NF-kB luciferase reporter | 0.53% of 330,000 active | inhibition, % at 4 µM | AID 435003, 2010; in the data active = inhibition above about 50%
iPSC survival up – enhancers of single-cell hiPSC survival, primary screen, ATPlite luminescence | 100% = ROCK inhibitor wells, 0% = DMSO | survival enhancement, % at 20 µM | 0.044% of 360,000 active; in the data active = survival enhancement above about 18%;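 also: cells exposed to compounds for 16 hours before the ATP read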
Lipid droplet – inhibitors of hepatocyte lipid droplet formation, primary screen, imaging, high-throughput imaging, BODIPY stain; 0.4% of 240,000 active; AML12 mouse hepatocytes, oleate lipid droplets; AID 1656, 2009; inhibition, % at 6.5 µM;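 active = lipid droplet intensity inhibited by at least 50%, with more than 500 cells counted; inconclusive = wells with under 300 cells, treated as cytotoxic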
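Material – mouse AML12 hepatocyte cell line, fixed after treatment · Compound dosing – one dose, 6.5 µM compound · Times – compound with oleate, overnight · Measured by – Image-based BODIPY and DAPI two-channel analysis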
697 NFkB inh – inhibitors of PMA/ionomycin-induced NF-kB reporter, 697 cells, primary screen, B-cell NF-kB inhibitor project, cell-based, luminescence, uHTS | 697 B-cell NF-kB luciferase reporter, 16 h | inhibition, % at 4 µM | 0.33% of 330,000 active; in the data active = inhibition above about 35%
Gli-Sufu confirm – Gli-SUFU pathway antagonists, confirmation, single concentration, luciferase luminescence, Sufu-KO-LIGHT cells. shares compounds with Gli-Sufu antag. AID 602428, 2012. Gli luciferase reporter. inhibition, % at 5 µM. 40% of 2,500 active;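 active = mean inhibition at 5 µM reaching about 45%, limit read from the data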
Gli cytotox – cytotoxicity in Sufu-KO-LIGHT cells, confirmation, cytotoxicity control for Gli-SUFU antagonist project, cell-based, ATP luminescence, single concentration | AID 651994, 2013 | cytotoxicity, % at 5 µM | shares compounds with Gli-Sufu antag | 32% of 2,500 active;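 active = mean cytotoxicity at 5 µM above about 25%, limit read from the data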;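 also: cells exposed to compound overnight for roughly 16 to 18 hours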
Wnt3a counter – Wnt3a reporter signal inhibition, confirmation, counter-screen for Gli-SUFU antagonist project, Wnt-LIGHT cells, luminescence, single concentration; shares compounds with Gli-Sufu antag; Wnt3a-driven luciferase reporter; inhibition, % at 6.25 µM; 20% of 2,500 active;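 active = mean inhibition above about 25%, limit read from the data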
Large screens that a line does not name were inactive (follow-up assays come after a bar, where shown).

COC(/C(=N/O)c1ccc(Cl)cc1)c1ccccc1 (stereo not drawn)	Gli-Sufu antag 64 (no result: H9c2 TAG inh) | Gli-Sufu confirm 60 | Gli cytotox 30 | Wnt3a counter 34
O=C(N/N=C/c1ccc(F)cc1)c1ccc(OCc2ccccc2)cc1	none
CC(NC(=O)c1cccc(S(=O)(=O)N2CCN(C)CC2)c1)C1CC2CCC1C2 (stereo not drawn)	Gli-Sufu antag 57.7 | Gli-Sufu confirm inactive | Gli cytotox inactive | Wnt3a counter inactive
COc1ccc(Nc2nc(-c3c(C)nc4ncccn34)cs2)cc1	Gli-Sufu antag 71, Lipid droplet inconclusive (no result: H9c2 TAG inh, Jurkat NFkB inh, 697 NFkB inh) | Gli-Sufu confirm 75 | Gli cytotox 66 | Wnt3a counter inactive
COC(=O)C1=C(C(=O)OC)[C@@H]2N(C)c3ccc(OC)cc3[C@@]23C[C@@H](C(=O)OC)N=C3N1	none
COc1ccc2cc3cc(C(=O)Nc4ccc5c(c4)OCCO5)oc3nc2c1	none (no result: Lipid droplet)
COc1ccc(S(=O)(=O)N2CCCC(C(=O)N3CCOCC3)C2)cc1C (stereo not drawn)	Gli-Sufu antag 99 (no result: H9c2 TAG inh) | Gli-Sufu confirm inactive | Gli cytotox inactive | Wnt3a counter inactive
Cc1ccc(CN2CCSc3ccc(C(=O)NC4CCN(Cc5ccccc5)CC4)cc32)cc1	none
CCOC(=O)C1(CC2CCCCO2)CCN(Cc2cc3ccccc3[nH]2)CC1 (stereo not drawn)	Gli-Sufu antag 59 | Gli-Sufu confirm inactive | Gli cytotox inactive | Wnt3a counter inactive
O=C(Nc1nc(-c2ccccc2)cs1)c1cccc([N+](=O)[O-])c1	none (no result: H9c2 TAG inh, Lipid droplet)
Cc1ccc(NC(=O)C(c2ccccc2)C2CCCC2)cc1 (stereo not drawn)	none (no result: H9c2 TAG inh, Jurkat NFkB inh, 697 NFkB inh)
Cc1ccc(-c2c[n+](Cc3ccc(Cl)cc3)c3n2CCC3)cc1	Gli-Sufu antag 79.4 | Gli-Sufu confirm 81.5 | Gli cytotox 33.3 | Wnt3a counter inactive
COc1ccc(C(=O)COC(=O)CN2C(=O)C3C4CCC(C4)C3C2=O)cc1 (stereo not drawn)	none (no result: H9c2 TAG inh, Lipid droplet)
CC(NC(=O)c1cccc(Cl)c1)C1CC2CCC1C2 (stereo not drawn)	none (no result: H9c2 TAG inh)
COc1ccccc1Nc1nc(-c2c(C)nc3ncccn23)cs1	Gli-Sufu antag 55 (no result: Jurkat NFkB inh, 697 NFkB inh) | Gli-Sufu confirm 68 | Gli cytotox 59 | Wnt3a counter 28
CCOc1ccc(-c2[nH]ncc2-c2ccccc2)c(O)c1	Gli-Sufu antag 55 (no result: H9c2 TAG inh) | Gli-Sufu confirm inactive | Gli cytotox inactive | Wnt3a counter inactive
COc1ccc(/C=C2\SC(=S)N(CCC(=O)NCCc3ccc(O)cc3)C2=O)cc1	none (no result: H9c2 TAG inh)
CC(CCc1ccccc1)NC(=O)C1CC1 (stereo not drawn)	Gli-Sufu antag 61 (no result: Lipid droplet) | Gli-Sufu confirm inactive | Gli cytotox inactive | Wnt3a counter inactive
CC1(C)CC(=O)C2=C(C1)Nc1ccccc1NC2c1cccs1 (stereo not drawn)	Gli-Sufu antag 57.8 | Gli-Sufu confirm inactive | Gli cytotox inactive | Wnt3a counter inactive
COc1ccc(CNC(=O)CN(c2ccc(C(C)C)cc2)S(=O)(=O)c2c(C)noc2C)cc1	none (no result: H9c2 TAG inh)
Cc1cc2cc(CCNC(=O)c3ccc(Br)o3)c(=O)[nH]c2cc1C	Gli-Sufu antag 96 (no result: Lipid droplet) | Gli-Sufu confirm inactive | Gli cytotox inactive | Wnt3a counter 29
O=C(N/N=C/c1ccc2c(c1)OCO2)c1cccs1	none (no result: H9c2 TAG inh)
COc1ccc(N(CC(=O)NCc2ccco2)C(=O)CCC(=O)Nc2ccccn2)cc1	none (no result: H9c2 TAG inh)
Cc1ccc(S(=O)(=O)NC(C)(C)CSc2ccccn2)cc1	none (no result: H9c2 TAG inh)
Nc1ccc(C=Cc2ccc(N)cc2)cc1	none (no result: Gli-Sufu antag, H9c2 TAG inh, Jurkat NFkB inh, Lipid droplet, 697 NFkB inh)
O=C(c1ccccc1)c1ccc(OCCOCCN2CCN(Cc3ccccc3)CC2)cc1	Gli-Sufu antag 68 | Gli-Sufu confirm inactive | Gli cytotox inactive | Wnt3a counter inactive
CN(C)NC1=CC(=[N+]2CCCC2)CC(C)(C)C1	none
Cc1ccsc1C(=O)OCC(=O)NCc1cccs1	none (no result: Gli-Sufu antag, Jurkat NFkB inh, Lipid droplet, 697 NFkB inh)
CCn1c(SCC(=O)Nc2cc(Cl)ccc2OC)nnc1C1CC1	none (no result: H9c2 TAG inh)
CCOc1ccc(NC(=O)CN(C)C(=O)c2cn(-c3ccccc3)nc2-c2cccs2)cc1OCC	none
COc1ccc(S(=O)(=O)N2CCOCC2)cc1C(=O)N1CCCC1	Gli-Sufu antag 61 | Gli-Sufu confirm inactive | Gli cytotox inactive | Wnt3a counter inactive
C(#Cc1ccccc1)C[N+]1(CC#Cc2ccccc2)CCCC1	Gli-Sufu antag 76 (no result: H9c2 TAG inh) | Gli-Sufu confirm 75 | Gli cytotox inactive | Wnt3a counter inactive
Cc1ccc(C#CC[N+]2(C)CCCCC2)cc1	none
CNC(=O)C(=O)Nc1cc2c3c(c1)CCN3C(=O)CC2	Gli-Sufu antag 96 (no result: H9c2 TAG inh) | Gli-Sufu confirm inactive | Gli cytotox inactive | Wnt3a counter inactive
Cc1ccc(C[n+]2cc(-c3ccc(Cl)cc3)n3c2CCC3)cc1	Gli-Sufu antag 76.8 | Gli-Sufu confirm 79.0 | Gli cytotox 32.4 | Wnt3a counter inactive
CCCCOc1ccc(N2C(N)=NC(N)=NC23CCCCC3)cc1	Gli-Sufu antag 59 (no result: H9c2 TAG inh) | Gli-Sufu confirm 48 | Gli cytotox inactive | Wnt3a counter inactive
COC(=O)c1c(N2C(=O)[C@H]3[C@@H](C2=O)[C@]2(C(=O)Nc4c2ccc(C)c4C)N2CCC[C@@H]32)sc(C)c1C	none
COc1ccc(NC(=O)CSc2ccc3nnc(-c4cccnc4)n3n2)cc1OC	none
COc1ccc(Cn2c(C)nc3ccc([N+](=O)[O-])cc3c2=O)cc1	Gli-Sufu antag 60.9 | Gli-Sufu confirm inactive | Gli cytotox inactive | Wnt3a counter inactive
COc1ccc(S(=O)(=O)N2CCCC(C(=O)N3CCOCC3)C2)cc1Cl (stereo not drawn)	none
NC(=O)c1sc2nc(-c3ccccc3)c3c(c2c1N)CCCC3	none
CCOc1ncccc1C(=O)OCC(=O)Nc1nnc(-c2ccccc2)o1	none (no result: Lipid droplet)
COC(CNC(=O)C(=O)Nc1cc2c3c(c1)CCN3C(=O)CC2)OC	Gli-Sufu antag 98 (no result: H9c2 TAG inh) | Gli-Sufu confirm inactive | Gli cytotox inactive | Wnt3a counter inactive
